Calls of active or inactive are those of the source.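 How the source made its calls, unless noted: active means fluorescence slope after compound addition differing from the mean of all tested samples at 99.7% confidence, mostly higher but some lower; inactive means the rest.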
Columns and labels:
[1] = inhibitors of TNFa-induced NFkB p65 translocation, primary screen, imaging, HUVEC, MLSMR starter and 10KST1 sets (AID 438;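 active means inhibition above 20% together with a positive visual image hit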;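 further: compound added about 3h40 before a 20 min TNFalpha stimulation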;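 on inhibition: signal is the nuclear over cytoplasmic p65 intensity ratio per well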); settings: HUVEC TNFa-induced p65 nuclear translocation; cell count: measured here: nuclei count (cytotoxicity indicator), at 2.08 µM; inhibition: at 2 µM, stronger effect = higher value, 0% TNFa-plus-vehicle, 100% no-TNFa wells
[2] = inhibitors of mutant huntingtin aggregation, primary screen, imaging, exon1htt(103Q)mCFP cells, high-content imaging (AID 483;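 active means visual image review flags a hit and inhibition of aggregation exceeds 20%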;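 further: compound exposure lasted 3 days before fixation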;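 on nuclei count: percent of the per-plate median nuclei count of sample wells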); settings: exon1htt(103Q)mCFP cell line, aggregate imaging, at 2 µM; inhibition of aggregation: stronger effect = higher value; nuclei count: measured here: cell count, toxicity
[3] = inhibitors of E-selectin induction by TNFa, primary screen, imaging, HUVEC, immunofluorescence, MLSMR starter and 10KST1 sets (AID 487;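 active means visually confirmed hit in the image check and inhibition above 20%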;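 on inhibition: signal is fraction of cell area covered by stained E-selectin grains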;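 on nuclei count: 100% = median nuclei count of all wells on the same plate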); settings: HUVEC TNFalpha-induced E-selectin immunofluorescence imaging, at 2 µM; inhibition: stronger effect = higher value; nuclei count: measured here: cell number, toxicity
[4] = target: Voltage-gated potassium channel subunit beta-2 (Rattus norvegicus) (UniProt P62483); test: KvBeta enzyme negative modulators, primary screen, biochemical, NADPH fluorescence (AID 622;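 active means fluorescence slope higher than the sample average by over 3 SD, cut at about -0.22 in these data, passing the limit was not always enough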;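 further: slope of raw intensity against log time taken from 70 to 1610 s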); settings: recombinant KvBeta, 4-cyanobenzaldehyde reduction, at 10 µM, stronger effect = higher value
Chain of Voltage-gated potassium channel subunit beta-2 (Rattus norvegicus) (P62483 whole entry, looked up): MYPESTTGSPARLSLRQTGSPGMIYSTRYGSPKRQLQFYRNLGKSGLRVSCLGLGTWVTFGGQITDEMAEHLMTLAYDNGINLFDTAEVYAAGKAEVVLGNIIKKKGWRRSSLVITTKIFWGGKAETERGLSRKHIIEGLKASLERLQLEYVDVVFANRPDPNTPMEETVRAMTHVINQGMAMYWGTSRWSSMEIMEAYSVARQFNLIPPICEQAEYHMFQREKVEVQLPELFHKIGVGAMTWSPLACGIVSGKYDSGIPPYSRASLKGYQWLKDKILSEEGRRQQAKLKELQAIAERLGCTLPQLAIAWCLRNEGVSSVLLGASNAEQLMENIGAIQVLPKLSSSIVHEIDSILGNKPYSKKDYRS

[5] = target: Voltage-gated potassium channel subunit beta-2 (Rattus norvegicus) (UniProt P62483); test: KvBeta positive modulators, primary screen, biochemical, NADPH fluorescence (AID 623;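 active means NADPH fluorescence slope more negative than the mean of all samples by about 3 SD, 99.7% confidence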;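 further: fluorescence intensity change per second fitted from 20 to 320 s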); settings: Recombinant KvBeta, NADPH fluorescence decrease slope, 10 min; at 10 µM; stronger effect = lower value
[6] = target: Muscarinic acetylcholine receptor M4 (Homo sapiens) (UniProt P08173); test: compounds altering M4/GIRK thallium flux, either direction, primary screen, M4 allosteric agonist project, cell-based, HEK293 M4/GIRK, BTC-AM (AID 625); settings: at 10 µM, actives lie on both sides;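 further: thallium influx through GIRK channels coupled to M4 in HEK293 cells with BTC-AM dye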
Chain of Muscarinic acetylcholine receptor M4 (Homo sapiens) (P08173 whole entry, looked up): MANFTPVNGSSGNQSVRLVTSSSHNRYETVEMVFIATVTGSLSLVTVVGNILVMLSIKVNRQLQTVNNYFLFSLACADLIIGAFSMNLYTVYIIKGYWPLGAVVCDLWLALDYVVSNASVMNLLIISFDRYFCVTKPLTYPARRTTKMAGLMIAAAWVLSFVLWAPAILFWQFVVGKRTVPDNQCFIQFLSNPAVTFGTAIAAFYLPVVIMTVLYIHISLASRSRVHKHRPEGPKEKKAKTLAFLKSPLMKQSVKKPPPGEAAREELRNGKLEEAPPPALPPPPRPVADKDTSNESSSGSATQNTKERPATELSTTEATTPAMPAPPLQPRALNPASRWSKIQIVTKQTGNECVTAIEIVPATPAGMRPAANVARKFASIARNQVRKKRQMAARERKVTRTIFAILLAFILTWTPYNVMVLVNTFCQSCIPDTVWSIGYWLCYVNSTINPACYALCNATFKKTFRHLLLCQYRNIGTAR
Summary of the method: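 assay system = HEK293 cells with M4 receptor and GIRK channels | medium = pH 7.3 thallium assay buffer | doses = 10 µM final, single point | timing = cells overnight at 37 °C, BTC-AM loading 1 h, reads 2 min total | signal = BTC-AM fluorescence, 1 Hz kinetic reads | read-out = post-addition slope, 15–24 s, of baseline-normalized fluorescence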

[7] = inhibitors of Sendai virus-induced IRF3 signaling, primary screen, TLR/RLR signaling modifier project, cell-based, Sendai virus stimulus, luciferase, 10K MLSCN set (AID 602276;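 active means inhibition at or above 50% at 10 µM; inactive means inhibition below 50%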;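 further: firefly luciferase from ISG56 promoter only with Renilla not read in this screen; 0% = Sendai virus plus DMSO and 100% = medium plus DMSO without virus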); settings: HEK293 RL24 IRF3 luciferase reporter, at 10 µM, stronger effect = higher value
[8] = inhibitors of poly I:C-induced TLR3 signaling, primary screen, cell-based, poly I:C stimulus, luciferase, 10K MLSCN set (AID 602277;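 active means inhibition of the reporter signal at or above 50%; inactive means inhibition below 50%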); settings: HEK293-TLR3 RL24 IRF3 luciferase reporter, at 10 µM, stronger effect = higher value

Row | SMILES | cell count [1] | inhibition [1] | inhibition of aggregation [2] | nuclei count [2] [%] | inhibition [3] | nuclei count [3] [%] | fluorescence slope [4] | NADPH fluorescence slope [5] | fluorescence slope [6] | inhibition [7] | inhibition [8]
1 | FC(F)Sc1nnc(-c2cccs2)n1-c1ccccc1 | 824 | -5% (inactive) | -10.1% (inactive) | 95.3 | -146% (inactive) | 122 | -0.532 (inactive) | -3.2e-05 (inactive) | 0.00612 (inactive) | 17.7% (inactive) | 31% (inactive)
2 | COC(=O)c1c(N)n(-c2cc(OC)cc(OC)c2)c2nc3ccccc3nc12 | 700 | 9.4% (inactive) | 2.3% (inactive) | 84.9 | 28.6% (inactive) | 80 | -0.0659 (inactive) | -2.3e-05 (inactive) | 0.00491 (inactive) | 2.96% (inactive) | -6.82% (inactive)
3 | CCOC(=O)c1nnn(-c2nonc2N)c1CN1CCc2ccccc2C1 | 200 | -3.9% (inactive) | -11.1% (inactive) | 80.6 | -18.4% (inactive) | 108 | -0.45 (inactive) | 4.7e-05 (inactive) | 0.00671 (inactive) | 6.68% (inactive) | 24.5% (inactive)
4 | O=C1CC(Cc2ccccc2)C(=O)N1CCc1ccc2c(c1)OCO2 (stereo not drawn) | 480 | 3.5% (inactive) | -0.2% (inactive) | 110 | -145% (inactive) | 127 | -0.579 (inactive) | -1.8e-05 (inactive) | 0.00603 (inactive) | -0.603% (inactive) | 9.62% (inactive)
5 | CCN(Cc1nc2ccccc2c(=O)[nH]1)Cc1nc2cc(OC)c(OC)cc2c(=O)[nH]1 | 403 | -19.9% (inactive) | 0% (inactive) | 113 | -17.4% (inactive) | 144 | -0.324 (inactive) | -3.7e-06 (inactive) | 0.00825 (inactive) | -12.7% (inactive) | -12.6% (inactive)
6 | Cc1nnc(SCC(=O)Nc2ccc3c4c(cccc24)CC3)n1C | 336 | 1.8% (inactive) | -11.5% (inactive) | 97.3 | -41.4% (inactive) | 108 | -0.24 (inactive) | -4.5e-05 (inactive) | 0.00568 (inactive) | 15.8% (inactive) | 5.58% (inactive)
7 | CCNS(=O)(=O)c1ccc(S(=O)(=O)N(Cc2ccccn2)C2CCCCC2)cc1 | 579 | 3.8% (inactive) | 6.6% (inactive) | 108 | -3.6% (inactive) | 100 | -0.348 (inactive) | -6.9e-05 (inactive) | 0.00588 (inactive) | 12.3% (inactive) | 40.2% (inactive)
8 | Cc1cc(C(F)F)n2ncc(C(=O)NC3CCCCCC3)c2n1 | 354 | 0% (inactive) | -4.8% (inactive) | 106 | 1.4% (inactive) | 113 | -0.569 (inactive) | -7.1e-05 (inactive) | 0.00445 (inactive) | 15.9% (inactive) | 15.5% (inactive)
9 | CCOCCCNS(=O)(=O)c1ccc2c(c1)oc(=O)n2CC(=O)OCC | 454 | -6.6% (inactive) | 24.3% (inactive) | 119 | -7.8% (inactive) | 82.5 | -0.444 (inactive) | 3.2e-05 (inactive) | 0.00606 (inactive) | 12.8% (inactive) | 23.6% (inactive)
10 | Cc1cccc(N2CCN(C(=O)Cn3ccc4ccccc4c3=O)CC2)c1C | 340 | 11% (inactive) | 3.8% (inactive) | 95.6 | -4.9% (inactive) | 94 | -0.568 (inactive) | 2.6e-06 (inactive) | 0.00591 (inactive) | -3.75% (inactive) | -30.8% (inactive)
11 | O=C(COC(=O)c1ccc(Br)o1)Nc1ccc(S(=O)(=O)N2CCCC2)cc1 | 619 | -3.6% (inactive) | -10.1% (inactive) | 117 | -150% (inactive) | 130 | -0.208 (inactive) | -2e-05 (inactive) | 0.00525 (inactive) | 12.4% (inactive) | 11.3% (inactive)
12 | COc1cccc(CN(C(=O)c2cc3ccccc3oc2=O)C2CC2)c1 | 459 | -6.2% (inactive) | -16% (inactive) | 108 | -52.3% (inactive) | 137 | -0.51 (inactive) | -2.3e-05 (inactive) | 0.00464 (inactive) | -43.3% (inactive) | -136% (inactive)
13 | O=C(Cc1ccccc1)Nc1nnc(-c2cccs2)s1 | 373 | -5.4% (inactive) | -3.5% (inactive) | 115 | -11.8% (inactive) | 130 | -0.521 (inactive) | -1.2e-05 (inactive) | 0.00894 (inactive) | 7.41% (inactive) | -69.9% (inactive)
14 | Cc1cc(NC(=O)CS(=O)(=O)c2cn(Cc3cccc(F)c3)c3ccccc23)no1 | 815 | -6.6% (inactive) | 6.9% (inactive) | 116 | -94.1% (inactive) | 107 | -0.262 (inactive) | -2.4e-05 (inactive) | 0.00574 (inactive) | 11.5% (inactive) | 0.399% (inactive)
15 | O=c1oc2ccccc2n1CCc1ccccc1 | 470 | -4.6% (inactive) | 0% (inactive) | 88.3 | -76.9% (inactive) | 238 | -0.522 (inactive) | -0.000209 (inactive) | 0.00443 (inactive) | -4.32% (inactive) | -4.85% (inactive)
16 | CCSC1(SCC)N=C(N)C2(C#N)C(c3ccccc3)NC(C)=C(C)C12C#N (stereo not drawn) | 422 | 2% (inactive) | 13.7% (inactive) | 108 | -15.4% (inactive) | 120 | -0.401 (inactive) | -1.2e-05 (inactive) | 0.00608 (inactive) | 7.48% (inactive) | 17.3% (inactive)
17 | O=C(Cc1nn[nH]n1)NCCC1=CCCCC1 | 402 | 1.7% (inactive) | 2.5% (inactive) | 99.7 | -1.4% (inactive) | 113 | -0.567 (inactive) | -8.7e-06 (inactive) | 0.00606 (inactive) | 5.61% (inactive) | 18% (inactive)
18 | Cc1cc(C)cc(OCCCC(=O)O)c1 | 254 | 9.4% (inactive) | 12.3% (inactive) | 118 | -45% (inactive) | 94.2 | -0.531 (inactive) | -4.2e-05 (inactive) | 0.00463 (inactive) | -0.0954% (inactive) | 17.4% (inactive)
19 | O=C(CSc1nnc(Cc2ccccc2)n1C1CCCCC1)N1CCOCC1 | 367 | 7.2% (inactive) | 12.5% (inactive) | 104 | -264% (inactive) | 113 | -0.463 (inactive) | 5e-05 (inactive) | 0.00611 (inactive) | -13% (inactive) | -20.2% (inactive)
20 | CCCCC(CC)Cn1c2nc3ccccc3nc2c2c(=N)oc(C)nc21 (stereo not drawn) | 624 | 15.7% (inactive) | 23.1% (inactive) | 64.9 | -5.3% (inactive) | 97.3 | -0.196 (inactive) | 4.4e-06 (inactive) | 0.00498 (inactive) | 16.1% (inactive) | 15.4% (inactive)
21 | COc1ccc(-c2nnc(SCC#N)o2)cc1 | 333 | -8.7% (inactive) | 29.7% (active) | 86 | 24.6% (inactive) | 102 | -0.511 (inactive) | -2.6e-05 (inactive) | 0.00472 (inactive) | -8.24% (inactive) | -31.5% (inactive)
22 | O=C(C1CC2CCC1C2)N1CCN(Cc2ccc3c(c2)OCO3)CC1 (stereo not drawn) | 408 | 6.8% (inactive) | 17.4% (inactive) | 124 | -90.8% (inactive) | 116 | -0.579 (inactive) | -2.2e-05 (inactive) | 0.00565 (inactive) | 13.2% (inactive) | 19.3% (inactive)
23 | COC(=O)c1ccccc1NC(=O)C1CCCCC1C(=O)O (stereo not drawn) | 266 | 2.8% (inactive) | 15.8% (inactive) | 98.8 | -39.2% (inactive) | 85.6 | -0.556 (inactive) | -2.1e-05 (inactive) | 0.00471 (inactive) | 12.8% (inactive) | 11.6% (inactive)
24 | C=Cn1c(C(=O)O)cc(CC)c1-c1ccccc1 | 642 | -12.5% (inactive) | -22.8% (inactive) | 107 | -51.5% (inactive) | 112 | -0.55 (inactive) | -4.3e-05 (inactive) | 0.00458 (inactive) | 10.9% (inactive) | 9.07% (inactive)
25 | CC(OC(=O)c1cccc(NS(C)(=O)=O)c1)C(=O)Nc1ccc(N2CCOCC2)cc1 (stereo not drawn) | 415 | -11.6% (inactive) | -32.5% (inactive) | 101 | -52.8% (inactive) | 148 | -0.559 (inactive) | -3.1e-05 (inactive) | 0.0061 (inactive) | 16.6% (inactive) | -7.05% (inactive)
26 | Cn1c(=O)n(C)c2cc(NC(=O)C(F)(F)F)ccc21 | 231 | -14.4% (inactive) | 34.3% (active) | 96.5 | -10.9% (inactive) | 103 | -0.449 (inactive) | -3.6e-06 (inactive) | 0.00534 (inactive) | 5.97% (inactive) | 17.7% (inactive)
27 | N#Cc1c(/N=C/c2ccco2)sc2c1CCC2 | 657 | 11.9% (inactive) | 0.6% (inactive) | 105 | -12.4% (inactive) | 104 | -0.507 (inactive) | -0.000202 (inactive) | 0.00356 (inactive) | -16.4% (inactive) | -42.7% (inactive)
28 | Cc1cc(=O)oc2cc(Oc3ncccn3)ccc12 | 476 | 2.4% (inactive) | 9% (inactive) | 93.1 | -29.9% (inactive) | 111 | -0.427 (inactive) | -1.6e-05 (inactive) | 0.00578 (inactive) | -6.46% (inactive) | -5.6% (inactive)

— PubChem BioAssay
